Source: ChEMBL document CHEMBL4706497, “The structure-based optimization of δ-sultone-fused pyrazoles as selective BuChE inhibitors” (Eur J Med Chem, 2020)
Active and inactive are the calls of the source. No cut-off for these calls is given here.

Experiments:
[1] = molecular target: T1, Cholinesterase (Equus caballus, UniProt P81908); test: Inhibition of equine serum BuChE using butyrylthiocholine iodide as substrate preincubated with enzyme for 20 mins followed by addition of substrate and measured after 20 mins by DTNB reagent based Ellman's method; assay type: cell-free
T1 sequence (P81908 whole entry): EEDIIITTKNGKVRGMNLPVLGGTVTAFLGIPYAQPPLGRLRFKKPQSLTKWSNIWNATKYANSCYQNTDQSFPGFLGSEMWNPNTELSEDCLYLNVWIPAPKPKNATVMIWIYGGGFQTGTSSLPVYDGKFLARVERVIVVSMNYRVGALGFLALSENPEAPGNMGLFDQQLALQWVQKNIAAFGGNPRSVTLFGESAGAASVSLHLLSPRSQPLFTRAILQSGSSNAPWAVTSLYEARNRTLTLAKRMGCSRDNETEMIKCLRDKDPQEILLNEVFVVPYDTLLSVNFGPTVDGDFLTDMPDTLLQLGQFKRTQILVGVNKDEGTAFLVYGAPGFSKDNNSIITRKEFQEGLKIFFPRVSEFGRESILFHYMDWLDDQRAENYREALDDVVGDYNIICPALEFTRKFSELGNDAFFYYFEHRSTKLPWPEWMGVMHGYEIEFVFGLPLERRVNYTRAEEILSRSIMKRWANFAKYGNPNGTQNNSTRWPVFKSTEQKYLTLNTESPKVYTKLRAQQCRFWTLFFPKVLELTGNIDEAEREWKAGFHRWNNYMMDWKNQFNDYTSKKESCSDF
Summary of the method: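 Enzyme at 0.036 U/mL in 0.1 M phosphate buffer pH 8, preincubated with inhibitor 20 min at 37 °C. Then 0.5 mM butyrylthiocholine iodide and 0.35 mM DTNB added, and A410 read after 20 min. IC50 taken graphically from log concentration vs % inhibition curves. Mean ± SEM of at least three independent experiments.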

[2] = Octanol/Water partition coefficient, log P of the compound in PBS buffer at pH7.4 measured after 48 hrs by shake flask method; assay type: physicochemical; conditions: pH 7.4
Summary of the method: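 Shake-flask partition between equal volumes of n-octanol and PBS pH 7.4, pre-saturated by sonication and standing 24 h. Compound added, vessel sealed and shaken at 37 °C for 48 h to equilibrate, then phases analysed by HPLC.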

[3] = Antioxidant activity assessed as free radical scavenging activity at 100 uM measured after 2 hrs under dark conditions by DPPH assay relative to control; assay type: functional
Summary of the method: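 Each compound at 100 μM mixed with DPPH (140 μM) and incubated 2 h in the dark at 37 °C. Absorbance read at 520 nm. Reduction percentage = (1 − A_C/A₀) × 100%, with A_C and A₀ the absorbance with and without compound. Ascorbic acid served as standard.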

[4] = molecular target: Acetylcholinesterase (AChE) (Electrophorus electricus, UniProt O42275); test: Inhibition of recombinant electric eel AChE using acetylthiocholine iodide as substrate at 20 uM preincubated with enzyme for 20 mins followed by addition of substrate and measured after 20 mins by DTNB reagent based Ellman's method; conditions: probe acetylthiocholine iodide, time 40 min
Chain of Acetylcholinesterase (AChE) (O42275 whole entry): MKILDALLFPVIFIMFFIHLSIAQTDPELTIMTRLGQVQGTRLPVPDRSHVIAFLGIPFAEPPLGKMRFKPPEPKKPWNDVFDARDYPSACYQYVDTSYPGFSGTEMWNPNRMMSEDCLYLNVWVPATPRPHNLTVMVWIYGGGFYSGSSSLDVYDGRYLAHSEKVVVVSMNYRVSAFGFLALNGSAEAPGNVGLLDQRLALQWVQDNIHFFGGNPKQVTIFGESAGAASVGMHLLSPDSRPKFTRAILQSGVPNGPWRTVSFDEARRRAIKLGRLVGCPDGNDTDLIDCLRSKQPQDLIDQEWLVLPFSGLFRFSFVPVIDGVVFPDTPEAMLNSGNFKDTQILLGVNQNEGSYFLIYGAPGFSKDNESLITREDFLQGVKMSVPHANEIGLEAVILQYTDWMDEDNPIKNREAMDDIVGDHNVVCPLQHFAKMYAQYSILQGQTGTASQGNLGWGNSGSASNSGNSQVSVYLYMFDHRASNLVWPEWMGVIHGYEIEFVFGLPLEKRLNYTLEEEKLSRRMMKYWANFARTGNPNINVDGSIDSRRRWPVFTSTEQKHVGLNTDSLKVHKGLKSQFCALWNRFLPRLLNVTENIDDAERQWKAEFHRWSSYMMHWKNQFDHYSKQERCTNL
Summary of the method: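 Enzyme at 0.036 U/mL in 0.1 M phosphate buffer pH 8, preincubated 20 min at 37 °C with compound at 20 μM. Then 0.35 mM acetylthiocholine iodide and 0.35 mM DTNB added, and A410 read after 20 min. Percent inhibition compared with a no-inhibitor control.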

[5] = Selectivity for equine serum BuChE over recombinant electric eel AChE
[6] = molecular target: T1, Cholinesterase; test: Mixed inhibition of equine serum BChE using butyrylthiolcholine iodide as substrate by Lineweaver-Burk plot analysis; assay type: cell-free
Summary of the method: (§1)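 Run under the standard Ellman conditions (0.036 U/mL enzyme, pH 8, 37 °C). Six butyrylthiocholine concentrations (0.1–1 mM) crossed with inhibitor at 0, 0.02, 0.04 and 0.08 μM. Lineweaver-Burk plots and secondary plots used for mode of inhibition and Ki. Reversibility tested by varying enzyme at 0–0.72 U/mL at each inhibitor concentration.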

[7] = tested on: HepG2; test: Cytotoxicity against human HepG2 cells assessed as reduction in cell viability at 50 uM measured after 24 hrs by MTT assay; assay type: cell-based; conditions: hepg2, 24 h
Summary of the method: (§2)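 HepG2 and LO2 cells grown in DMEM with 10% FBS, penicillin/streptomycin, 37 °C, 5% CO2. Cells seeded at 1×10^4/well, cultured 24 h, then exposed 24 h to compound diluted in DMEM (range 1–50 μM). MTT 0.5 mg/mL added for 4 h, formazan dissolved in DMSO, OD read at 492 nm. Viability is given relative to medium-only blank (100%); three independent experiments.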

[8] = tested on: L02; test: Cytotoxicity against human L02 cells assessed as reduction in cell viability at 10 to 25 uM measured after 24 hrs by MTT assay; assay type: cell-based; conditions: l02, 24 h, dose 10-25 µM; summary of the method: as §2
[9] = molecular target: Cholinesterase (Equus caballus) (UniProt P81908); test: Reversible inhibition of equine serum BChE using butyrylthiolcholine iodide as substrate at 0.02 to 0.08 uM by Lineweaver-Burk plot analysis; assay type: cell-free; conditions: dose 0.02-0.08 µM; summary of the method: as §1
Chain of Cholinesterase (Equus caballus) (P81908 whole entry): as the sequence (P81908 whole entry) above

[10] = tested on: L02; test: Cytotoxicity against human L02 cells assessed as reduction in cell viability at 50 uM measured after 24 hrs by MTT assay; assay type: cell-based; conditions: l02, 24 h; summary of the method: as §2
[11] = Neuroprotective activity against H2O2 induced cytotoxicity in […] cells assessed as cell viability at […] uM preincubated for 3 hrs followed by addition of H2O2 measured after 24 hrs by MTT assay; assay type: functional; conditions: PC-12, time 27 hrs, read-out: Activity
[12] = tested on: HepG2; test: Cytotoxicity against human HepG2 cells assessed as reduction in cell viability at 10 to 25 uM measured after 24 hrs by MTT assay; assay type: cell-based; conditions: hepg2, 24 h, dose 10-25 µM; summary of the method: as §2
[13] = tested on: PC-12; test: Neuroprotective activity against H2O2 induced cytotoxicity in […] cells assessed as cell viability preincubated for 3 hrs followed by addition of H2O2 measured after 24 hrs by MTT assay; assay type: functional, cell-based; conditions: dose 6.25-25 µM, time 27.0 hrs
Summary of the method: (§3)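 PC12 cells seeded at 1×10^4/well and incubated overnight. Pretreated 3 h with compound (1–25 µM), then medium replaced with fresh medium containing compound plus 100 µM H2O2 for a further 24 h. Viability read by MTT (0.5 mg/mL, 4 h), formazan dissolved in DMSO, OD at 492 nm, corrected for blank.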

[14] = Neuroprotective activity against H2O2 induced cytotoxicity in […] cells assessed as cell viability at 25 uM preincubated for 3 hrs followed by addition of H2O2 measured after 24 hrs by MTT assay; assay type: functional; conditions: PC-12, time 27 hrs, read-out: Activity; summary of the method: as §3

Row | SMILES | IC50 [1] [nM] | inhibition [3] [%] | also measured
1 | CCN(Cc1ccccc1)Cc1nn(-c2ccccc2Cl)c2c1CCS(=O)(=O)O2 | 50 |  | 
2 | CCN(Cc1ccccc1)Cc1nn(-c2ccccc2F)c2c1CCS(=O)(=O)O2 | 80 | 1.8 | logD at 48 h [2]: 2
3 | O=S1(=O)CCc2c(CN(CCO)Cc3ccccc3)nn(-c3ccccc3F)c2O1 | 40 | 5.4 | logD at 48 h [2]: 2.05
4 | O=S1(=O)CCc2c(CCl)nn(-c3ccccc3Cl)c2O1 | 200 |  | 
5 | O=S1(=O)CCc2c(C3CC3)nn(-c3ccccc3F)c2O1 | 140 |  | logD at 48 h [2]: 2.09
6 | O=S1(=O)CCc2c(CN(CCO)Cc3cccc(F)c3)nn(-c3ccccc3F)c2O1 | 90 | 5 | 
7 | O=S1(=O)CCc2c(-c3ccccc3)nn(-c3ccccc3Cl)c2O1 | 170 |  | 
8 | O=S1(=O)CCc2c(C3CC3)nn(-c3cccc(F)c3)c2O1 | 370 |  | 
9 | O=S1(=O)CCc2c(-c3ccc(Br)cc3)nn(-c3ccccc3F)c2O1 | 470 |  | 
10 | O=S1(=O)CCc2c(C3CC3)nn(-c3cccc(Cl)c3)c2O1 | 700 |  | 
11 | COCCN(Cc1ccc(F)cc1)Cc1nn(-c2ccccc2F)c2c1CCS(=O)(=O)O2 | 110 | 6.3 | 
12 | CN(Cc1ccccc1)Cc1nn(-c2ccccc2Cl)c2c1CCS(=O)(=O)O2 | 70 |  | 
13 | COc1ccc(-c2nn(-c3ccc(Cl)cc3)c3c2CCS(=O)(=O)O3)cc1 | 8780 |  | 
14 | O=S1(=O)CCc2c(CN3CCN(Cc4ccccc4)CC3)nn(-c3ccccc3Cl)c2O1 | 460 |  | 
15 | O=S1(=O)CCc2c(CN(CCO)Cc3ccc(F)cc3)nn(-c3ccccc3F)c2O1 | 8.3 | 5.5 | logD at 48 h [2]: 2.42
16 | O=S1(=O)CCc2c(-c3ccc(Cl)cc3)nn(-c3ccccc3F)c2O1 | 200 |  | 
17 | O=S1(=O)CCc2c(CN3CCN(Cc4ccccc4)CC3)nn(-c3ccccc3F)c2O1 | 680 |  | 
18 | COc1ccc(CN(CCO)Cc2nn(-c3ccccc3F)c3c2CCS(=O)(=O)O3)cc1OC | 560 | 5.5 | 
19 | O=S1(=O)CCc2c(CN3CCOCC3)nn(-c3ccccc3Cl)c2O1 | 410 |  | 
20 | CN(Cc1ccc(Br)cc1)Cc1nn(-c2ccccc2F)c2c1CCS(=O)(=O)O2 | 70 | 0.2 | inhibition at 20 min, 20 µM [4]: 33.6%
21 | O=S1(=O)CCc2c(-c3ccc(Br)cc3)nn(-c3ccccc3Cl)c2O1 | 3690 |  | 
22 | CN(Cc1ccc(F)cc1)Cc1nn(-c2ccccc2F)c2c1CCS(=O)(=O)O2 | 40 | 5.7 | 
23 | COCCN(Cc1ccccc1)Cc1nn(-c2ccccc2F)c2c1CCS(=O)(=O)O2 | 240 | 2.3 | 
24 | O=S1(=O)CCc2c(CN3CCOCC3)nn(-c3ccccc3F)c2O1 | 150 |  | 

Row | SMILES | IC50 [1] [nM] | inhibition [3] [%] | also measured
25 | O=S1(=O)CCc2c(-c3ccccc3)nn(-c3ccccc3F)c2O1 | 180 |  | 
26 | O=S1(=O)CCc2c(CN(CCO)Cc3ccc(Cl)cc3)nn(-c3ccccc3F)c2O1 | 90 | 10.2 | 
27 | CCN(Cc1ccc(Br)cc1)Cc1nn(-c2ccccc2F)c2c1CCS(=O)(=O)O2 | 70 | 12.9 | 
28 | Cc1ccc(CN(CCO)Cc2nn(-c3ccccc3F)c3c2CCS(=O)(=O)O3)cc1 | 170 | 5.2 | 
29 | CCN(Cc1ccc(Cl)cc1)Cc1nn(-c2ccccc2F)c2c1CCS(=O)(=O)O2 | 40 | 4.2 | 
30 | COCCN(Cc1ccc(Br)cc1)Cc1nn(-c2ccccc2F)c2c1CCS(=O)(=O)O2 | 150 | 4.8 | 
31 | Cc1nn(-c2ccccc2F)c2c1CCS(=O)(=O)O2 | 1190 |  | 
32 | O=S1(=O)CCc2c(CN(CCO)Cc3ccc(Br)cc3)nn(-c3ccccc3F)c2O1 | 7.7 | 22.2 | logD at 48 h [2]: 1.93; Selectivity Index [5]: > 2000; Ki [6]: 24 nM; Activity [7]: 82.8%; Activity [8]: Non-Toxic; inhibition at 20 min, 20 µM [4]: 43.3%; inhibition [9]: Active; Activity [10]: 95.3%; viability at […] [11]: 40.9%; Activity [12]: Non-Toxic; Activity [13]: Dose-dependent effect; viability at 25 µM [14]: 49.6%
33 | CN1CCN(Cc2nn(-c3ccccc3F)c3c2CCS(=O)(=O)O3)CC1 | 2170 |  | 
34 | O=S1(=O)CCc2c(CN(CCO)Cc3ccccc3)nn(-c3ccccc3Cl)c2O1 | 40 |  | 
35 | O=S1(=O)CCc2c(-c3ccc(F)cc3)nn(-c3ccccc3Cl)c2O1 | 130 |  | 
36 | CN1CCN(Cc2nn(-c3ccccc3Cl)c3c2CCS(=O)(=O)O3)CC1 | 2220 |  | 
37 | CCN(Cc1ccc(F)cc1)Cc1nn(-c2ccccc2F)c2c1CCS(=O)(=O)O2 | 70 | 0.6 | 
38 | O=S1(=O)CCc2c(-c3ccc(Cl)cc3)nn(-c3ccccc3Cl)c2O1 | 1580 |  | 
39 | CN(Cc1ccccc1)Cc1nn(-c2ccccc2F)c2c1CCS(=O)(=O)O2 | 80 |  | logD at 48 h [2]: 1.78
40 | CN(Cc1ccc(Cl)cc1)Cc1nn(-c2ccccc2F)c2c1CCS(=O)(=O)O2 | 20 | 6.1 | 
41 | COCCN(Cc1ccc(Cl)cc1)Cc1nn(-c2ccccc2F)c2c1CCS(=O)(=O)O2 | 90 | 3.6 | 
42 | COc1ccc(CN(CCO)Cc2nn(-c3ccccc3F)c3c2CCS(=O)(=O)O3)cc1 | 260 | 3.2 | 
43 | O=S1(=O)CCc2c(CCl)nn(-c3ccccc3F)c2O1 | 190 |  | 
44 | O=S1(=O)CCc2c(CN(CCO)Cc3ccc(Cl)cc3Cl)nn(-c3ccccc3F)c2O1 | 90 | 1.8 | 
45 | O=S1(=O)CCc2c(-c3ccc(F)cc3)nn(-c3ccccc3F)c2O1 | 160 |  | 
46 | O=S1(=O)CCc2c(CN(CCO)Cc3cccc(Br)c3)nn(-c3ccccc3F)c2O1 | 330 | 0.8 | 
47 | O=S1(=O)CCc2c(C3CC3)nn(-c3ccccc3Cl)c2O1 | 180 |  | 
48 | O=S1(=O)CCc2c(CN(CCO)Cc3cccc(Cl)c3)nn(-c3ccccc3F)c2O1 | 190 | 4.7 | 
